Results on seven compounds are retold here after paper PMC3141330 (Biochemistry, 2010).

“And” between values parts separate entries of the source, which are not always exact repeats. Equal values may be shown once. “Also recorded” adds a separate entry of the source.

Data set [1] concerns Hsp70 in BT474 breast cancer cells. Description: Quantitative Western blot: Hsp70 in BT474 cells after 17-AAG. The class given is cell-based. Particulars: BT474, 0.178 µM 17-AAG, 7 or 14 hours; ~10 µM (monomer) under normal conditions. The method in brief: (§1)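 BT474 cells, seeded overnight, were exposed to 0.178 µM test compound (Hsp90 inhibitor) for 7 or 14 h; untreated cells were harvested at 15 h. Cells were counted, then lysed in SDS buffer. Extract from 35,000 cells (Hsp70, Hsp90, HOP) or 70,000 cells (CHIP) was blotted with ECL detection against a linear purified-protein calibration series. Values were converted via cell number and a cell volume of 3.5×10⁻⁶ µl.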
A general note: Immunoblotting shows a protein as a band on a membrane.

For data set [2], the system named is Hsp90 in BT474 breast cancer cells. The data set is described as follows: Quantitative Western blot: Hsp90 in BT474 cells after 17-AAG. The class given is cell-based. Particulars: BT474, 0.178 µM 17-AAG, 7 or 14 hours; Hsp90 dimer; same as normal. A digest of the protocol:
as §1

Data set [3] deals with HOP in BT474 breast cancer cells. Description: Quantitative Western blot: HOP in BT474 cells after 17-AAG. In kind it is cell-based. As to conditions: BT474, 0.178 µM 17-AAG, 7 or 14 hours; HOP monomer; same as normal. A digest of the protocol:
as §1

Data set [4] relates to CHIP in BT474 breast cancer cells. Description: Quantitative Western blot: CHIP in BT474 cells after 17-AAG. In kind it is cell-based. As to conditions: BT474, 0.178 µM 17-AAG, 7 or 14 hours; CHIP monomer; constant versus normal. A digest of the protocol: as §1
For data set [5], the system named is HER2 in BT474 breast cancer cells. Description: Western blot: HER2 in BT474 cells after 17-AAG. In kind it is cell-based. Particulars: BT474, 0.178 µM 17-AAG, 7 or 14 hours; qualitative, GAPDH loading control.
For the next data set, the system named is HER2/neu. As to conditions: Hsp90 inhibition in cells; CHIP-dependent; ref [17]; cited from earlier work.
The test system of data set [6] is Hsp90. As to conditions: ref [32]; cited from earlier work.
Data set [7] deals with T1, CHIP (Homo sapiens, UniProt Q9UNE7).
T1 sequence (Q9UNE7 1-303): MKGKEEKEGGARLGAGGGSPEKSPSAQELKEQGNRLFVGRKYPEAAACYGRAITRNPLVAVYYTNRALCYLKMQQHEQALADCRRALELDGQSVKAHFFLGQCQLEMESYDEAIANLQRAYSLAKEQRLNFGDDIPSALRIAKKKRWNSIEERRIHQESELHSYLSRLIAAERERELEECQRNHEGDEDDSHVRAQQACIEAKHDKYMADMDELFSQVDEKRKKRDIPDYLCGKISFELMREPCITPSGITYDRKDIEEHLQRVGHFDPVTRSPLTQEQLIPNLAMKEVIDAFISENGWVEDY
Description: ITC: C-terminal peptides of Hsp70 or Hsp90. The class given is binding. Particulars: dimer and tetramer species of CHIP, data not shown. In general terms: ITC needs no label: the signal is the heat of the interaction.

Data set [8] addresses T1, CHIP. The class given is biochemical. Particulars: discussion summary. A digest of the protocol: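 Reactions contained 0.091 µM human UBE1, 20 µM UbcH5c, 20 µM CHIP, 100 µM Hsp70 T13G ±188 µM model client peptide. Buffer: 50 mM Tris pH 7.4, 150 mM KCl, 10 mM NaCl, 3 mM MgCl2, 10 mM ATP, 0.1 mM βME. Preincubated 30°C ~10 min, started with 0.5 mM ubiquitin. Timed aliquots ran on Coomassie SDS-PAGE; ubiquitin per CHIP monomer fitted linearly early (slope = rate); three independent experiments, SD.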

Data set [9] relates to Hsp90-dependent client proteins. Particulars: CFTRΔF508 and wild-type CFTR; ref [36]; cited from earlier work.
Another data set deals with Hsp70 and Hsp90. Particulars: ref [18], cited from earlier work.
The subject of data set [10] is CHIP. As to conditions: 'normal' non-Hsp90 inhibited cells, cycloheximide; ref [17]; cited from earlier work.
For data set [11], the system named is Hsp90. Description: Competition pull-down: HOP versus GST-CHIP for Hsp90. In kind it is binding. A digest of the protocol: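 GST-CHIP (10 µM) and His6-Hsp90 (10 µM), or subsets as controls, were mixed with 3–30 µM His6-HOP in 50 mM Tris pH 7.4, 10 mM NaCl, 5 mM βME. Mixtures were held on ice ~10 min, then rotated with glutathione agarose at 4°C for 1 h and washed 4×. Bound protein was eluted in SDS buffer and resolved by Coomassie SDS-PAGE.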

Data set [12] concerns Hsp90. Description: Control Ni-NTA pull-down of HOP by His6-Hsp90. In kind it is binding. Particulars: 20 µM His6-Hsp90, 20 µM HOP without His6-tag, 150 mM KCl, 3 mM MgCl2, Ni-NTA, 4°C.
The test system of the next data set is Hsp70. Particulars: ref [35]; cited from earlier work.
Data set [13] relates to Hsp90. As to conditions: human Hsp90; ref [19]; cited from earlier work.

In the case of `C=CCNC1=C2C[C@@H](C)C[C@H](OC)[C@H](O)[C@@H](C)/C=C(\C)[C@H](OC(N)=O)[C@@H](OC)/C=C\C=C(/C)C(=O)NC(=CC1=O)C2=O` [17-AAG], in data set [1], the “total Hsp70 cellular concentration upon 17-AAG treatment” value is 39 µM and ~ 39 µM. Further, the “Hsp90 level upon 17-AAG treatment” value in data set [2] was ~ 5 µM. Besides, in data set [3], the “HOP level upon 17-AAG treatment” value was ~ 3 µM. In data set [4], the “CHIP concentration upon 17-AAG treatment” value was ~ 0.1 µM. Besides, the “HER2 levels upon 17-AAG treatment (in words)” value in data set [5] is “decrease in HER2 levels”. The “degradation of HER2/neu (in words)” value in the data set on HER2/neu was “client proteins such as the oncoprotein HER2/neu undergo rapid CHIP-dependent degradation; also recorded: rapid degradation of the Hsp70/Hsp90 client protein HER2/neu”. For the same compound, the “binding to Hsp90 (in words)” value in the data set with Hsp90 [6] was “binds to the ATP binding pocket and renders the chaperone unable to facilitate client protein folding process”.
`COC1=C2C[C@@H](C)C[C@H](OC)[C@H](O)[C@@H](C)/C=C(\C)[C@H](OC(N)=O)[C@@H](OC)/C=C\C=C(/C)C(=O)NC(=CC1=O)C2=O` [geldanamycin]: the “degradation of HER2/neu (in words)” value with HER2/neu is “rapid degradation of the Hsp70/Hsp90 client protein HER2/neu”.
For “Carboxyl terminus of Hsc70-interacting protein [CHIP]”, the “binding of both CHIP oligomeric species to Hsp70 (in words)” value in the data set with CHIP [7] was “both oligomeric species of CHIP bind Hsp70 with the same binding affinity and stoichiometry”. Moreover, in the data set with CHIP [8], the “rate of ubiquitination at substrate concentrations much above KM” value is reported as ~ 0.1 ubiquitin molecules attached/CHIP monomer/minute. The “degradation of CFTR on increase in CHIP concentration (in words)” value in data set [9] is “leads to degradation of a cystic fibrosis causing mutant of Hsp70/Hsp90 client protein CFTR, CFTRΔF508; also recorded: also leads to degradation of wild-type CFTR”. The “effect of CHIP over-expression on Hsp70 levels (in words)” value with Hsp70 and Hsp90 (over-expression of CHIP) is on record as “decrease in Hsp70 levels”. Besides, the “effect of CHIP on half-life of Hsp70 and Hsp90 (in words)” value in the data set on Hsp70 and Hsp90 is “greatly decreased the half-life of both Hsp70 and Hsp90, with degradation of Hsp70 being more pronounced”.
On to “HER2: oncoprotein, Hsp70/Hsp90 client protein”, for which the “half life of HER2 in normal cells” value in the data set on CHIP [10] was “less than 1 hour”.
On to Hsp70/Hsp90 organizing protein [HOP], for which the “competition with CHIP for binding to Hsp90 (in words)” value with Hsp90 [11] (3-30 µM His6-HOP, 10 µM GST-CHIP, 10 µM His6-Hsp90, 50 mM Tris pH 7.4, 10 mM NaCl, 5 mM βME, 4°C 1 hour, glutathione agarose) is “CHIP does not pull-down HOP through Hsp90, but that HOP and CHIP compete for binding to Hsp90; also recorded: HOP is competing with CHIP for binding to Hsp90”. In addition, the “binding of HOP to CHIP, control (in words)” value with Hsp90 [11] (control lanes, glutathione agarose pull-down with GST-CHIP) was “HOP does not bind to CHIP”. Besides, in the data set on Hsp90 [12], the “pull-down of HOP by Hsp90 (in words)” value is “the HOP and Hsp90 interaction is stable; also recorded: HOP does not bind non-specifically to the resin but binds to Hsp90”.
Consider “Hsp70: heat shock induced monomeric molecular chaperone; recombinant His6-Hsp70”, for which, in the data set with Hsp70, the “kcat for client peptide stimulated hydrolysis of ATP by Hsp70” value is 0.0017 to 0.005 s⁻¹.
As to “Hsp90: heat shock induced homo-dimeric molecular chaperone; recombinant His6-Hsp90β”, the “kcat of ATP hydrolysis by Hsp90” value with Hsp90 [13] is recorded as ~ 0.09 min^−1.
